The entries come from a sample that favours hits as a whole.
HUVEC inhibit – human endothelial cell proliferation inhibition; viability, % at 10 µM (by protocol); HUVEC proliferation, CellTiter-Glo luminescence, 72 h; hits give low values; AID 648; actives 1.1% (n = 86,000);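 active = viability at or below 30%; inactive = viability above 30%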;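 also: 100% = median luminescence of DMSO-only cell control wells on each plate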
Pyk2 oligo antag – antagonists of human Pyk2 oligomerization; Q14289; Q293 cells, Pyk2 FERM NanoBiT luminescence; hits give low values; z-score (the deposit names both 25 µM and 10 µM); actives 0.83% (n = 99,000);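 active = Z-score of -3 or lower, scaled per plate to the spread of control and sample wells; inactive = z-score above -3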;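 also: negative z-score means lost luminescence so less FERM oligomerization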
Target sequence (Q14289 whole entry, looked up): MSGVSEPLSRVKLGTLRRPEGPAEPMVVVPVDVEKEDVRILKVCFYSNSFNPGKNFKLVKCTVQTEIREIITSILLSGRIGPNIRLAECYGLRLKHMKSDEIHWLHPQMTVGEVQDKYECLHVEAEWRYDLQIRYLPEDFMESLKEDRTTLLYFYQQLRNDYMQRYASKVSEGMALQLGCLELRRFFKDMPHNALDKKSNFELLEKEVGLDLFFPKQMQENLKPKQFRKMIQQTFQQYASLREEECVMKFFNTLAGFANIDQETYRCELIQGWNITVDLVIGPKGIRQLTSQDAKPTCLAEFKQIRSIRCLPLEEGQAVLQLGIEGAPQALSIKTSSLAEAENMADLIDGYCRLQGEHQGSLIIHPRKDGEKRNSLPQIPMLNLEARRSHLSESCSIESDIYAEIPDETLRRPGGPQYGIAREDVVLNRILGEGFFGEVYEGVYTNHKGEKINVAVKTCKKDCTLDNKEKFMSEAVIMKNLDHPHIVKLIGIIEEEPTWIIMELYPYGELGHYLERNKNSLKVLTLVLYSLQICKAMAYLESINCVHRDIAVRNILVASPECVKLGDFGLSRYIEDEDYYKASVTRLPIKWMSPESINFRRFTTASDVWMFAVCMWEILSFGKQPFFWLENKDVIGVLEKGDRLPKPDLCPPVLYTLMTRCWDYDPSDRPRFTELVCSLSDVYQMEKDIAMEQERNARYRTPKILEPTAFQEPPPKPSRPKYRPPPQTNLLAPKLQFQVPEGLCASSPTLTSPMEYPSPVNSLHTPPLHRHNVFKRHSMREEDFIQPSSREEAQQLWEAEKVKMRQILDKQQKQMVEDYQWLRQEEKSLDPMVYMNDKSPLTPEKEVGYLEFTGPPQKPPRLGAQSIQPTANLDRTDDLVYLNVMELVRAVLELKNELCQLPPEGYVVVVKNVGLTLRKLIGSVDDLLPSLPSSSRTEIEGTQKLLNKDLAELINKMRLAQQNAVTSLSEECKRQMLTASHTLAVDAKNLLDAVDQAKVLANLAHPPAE
Lung fibro prol – blocks proliferation of human lung fibroblasts | LL 47 human lung fibroblast viability, ATP luminescence; hits give low values | viability, % at 10 µM | actives 1.1% (n = 85,000) | AID 719;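 active = viability at or below 50% in the single dose screen; inactive = viability above 50%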;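 also: compound exposure lasted 72 h before the ATP readout; 100% = median luminescence of untreated cell-only wells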
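Assay system: human lung fibroblast line LL 47, low passage. Input: 1,150 fibroblasts seeded per well. Times: overnight cell rest, 72 h compound treatment at 37 °C. Evaluation: % viability of median cell-only signal. Technique: luminescent ATP detection, CellTiter-Glo. Control set: cell-only wells, no compound.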
bCat KO growth – beta-catenin-lacking colon tumor cell growth suppression; HCT116 beta-catenin knockout viability, CellTiter-Glo, 60 h; hits give low values; viability, % at 10 µM; actives 1.5% (n = 140,000); AID 818;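 active = viability at or under a set limit, the compound median less 4 SD, cut at about 6% in these data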;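 also: 0% = Hyamine 1622 control at 20 µM and 100% = untreated cell control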
PTEN del growth – growth suppressors of cells with PTEN tumor suppressor deletion | AID 827 | HCT116 PTEN-null viability, CellTiter-Glo, 60 h; hits give low values | viability, % at 10 µM | actives 1.2% (n = 140,000);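 active = viability at or below a set limit, 4 SD under the median of all tested compounds, cut at about 3.7% in these data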;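 also: PTEN knockout HCT116 line with beta catenin targeted HCT116 as companion control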
H69AR inhibit – blocks growth of human H69AR lung tumor cells. H69AR lung tumor viability, ATP luminescence, 72 h; hits give low values. AID 598. actives 6% (n = 85,000). viability, % at 10 µM;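 active = viability at or below 40%; inactive = viability above 40%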;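 also: multidrug resistant small cell line overexpressing MRP-1 efflux transporter; 100% = mean luminescence of untreated control wells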
The depositor's hits bear a star; . = no result given.

SMILES	HUVEC inhibit	Pyk2 oligo antag	Lung fibro prol	bCat KO growth	PTEN del growth	H69AR inhibit
CCNc1nc(NC(C)C)nc(N(C#N)Cc2ccccc2)n1	100	-2.4	69	115	104	95
Clc1ncnc2c1oc1ccccc12	.	0.33	.	4.1*	9	.
COc1cccc(NC(=S)N/N=C2\CC(C)(C)Oc3ccc(O)cc32)c1	.	.	.	77	63	.
CN(C#N)c1nc(Cl)nc(Nc2cccc(Cl)c2)n1	.	.	.	97	97	.
CCOC(=O)CSc1nc(Nc2ccc3c(c2)OCO3)c2ccccc2n1	74	-3*	99	91	91	79
CCCCS(=O)(=O)/C=C\C1C2C=CC(C2)C1S(=O)(=O)CCCC (stereo unspecified)	102	1.7	94	91	97	83
CCN(CC)c1ccc(C2C(C(=O)OC(C)C)C(=O)CC(C)(O)C2C(=O)OC(C)C)cc1 (stereo unspecified)	.	-0.57	.	63	66	.
CC(=O)c1cccc(NC(=O)C2CCN(S(=O)(=O)c3ccccc3)CC2)c1	91	0.51	107	109	100	71
O=C(Nc1cccc(NC(=O)c2ccc(-c3cccc(Br)c3)o2)c1)c1ccco1	61	-2.6	104	50	39	25*
CC(C)Cn1c(=O)c2c(nc3n2CCCN3CCc2ccccc2)n(C)c1=O	97	-0.62	93	84	86	34*
CCOC(=O)N1CCN(C(=O)c2cccn3c(=O)c4cc(Cl)ccc4nc23)CC1	.	0.66	.	86	77	.
COC(=O)c1ccc(C(NC(=O)OCc2ccccc2)/C(F)=C/[C@@H](C)C(=O)NCc2ccc(OC)c(OC)c2)cc1 (stereo partly specified)	.	.	.	25	15	.
CCCN1C(=O)C(Cc2nc3ccccc3c(=O)n2C)c2ccccc21 (stereo unspecified)	94	-0.79	103	10	14	33*
C=CCNc1nc(N)c(C(=C(C#N)C#N)c2ccc(Br)cc2)s1	.	.	.	50	30	.
O=C(Nc1ccc(Cl)c(Cl)c1)Nc1ccc(N2CCCC2)c(S(=O)(=O)Nc2ccccc2Cl)c1	.	.	.	1.6*	1.4*	.
COc1ccc(-c2oc(NC(=O)CSc3nncn3C)c(C#N)c2-c2ccc(OC)cc2)cc1	.	-3.8*	.	16	18	.
CCCCOc1ccc(-c2nnn(CC(=O)NCc3ccco3)n2)cc1	57	-1.1	52	29	31	29*
CCOc1ccccc1C(=O)N1CCC(n2nnc3cc(C(F)(F)F)ccc32)CC1	80	0.64	98	77	81	39*
CC(C)=CCC/C(C)=C/CC(C)(C)CNCCN1CCNCC1	1.5*	.	1.7*	1.1*	1.2*	0.6*
O=C(CCSc1nc2ccccc2s1)N/N=C/c1c(O)ccc2ccccc12	.	.	.	4.6*	3.2*	.
COc1cc(C(=O)NC(=S)Nc2ccc3c(c2)C(=O)N(C)C3=O)cc(OC)c1OC	.	.	.	96	98	.
C[C@]12CC[C@@H]3c4ccc(O)cc4CC[C@H]3[C@@H]1CC[C@@H]2OC(=O)CCC(=O)O	83	.	107	95	91	93
O=C(Nc1ccc(CN2CCOCC2)cc1)c1ccc(-c2ccc(Br)cc2)o1	45	-1.5	75	14	17	19*
COc1ccccc1-n1c(CNc2ccc(F)cc2)nnc1SCC(=O)Nc1cc(C)on1	81	-0.35	97	91	91	87
Cc1cc(NC(=O)c2ccc(S(=O)(=O)N3CCCC3)cc2)nc2c1c(=O)oc1ccccc12	69	0.32	72	40	62	18*
Cc1ccc(C)c(N2CCN(C(=O)c3ccc(Cn4c(=O)[nH]c5ccccc5c4=O)cc3)CC2)c1	37	-0.47	93	8	10	7.5*
CCCn1c(SCC(=O)Nc2nnc(CC)s2)nc2c1c(=O)n(C)c(=O)n2C	103	.	97	.	.	82
Cc1cccc(OCCN2CSC(=S)N(C)C2)c1	21*	0.36	61	7	31	1.5*
CCn1c(Sc2ccc(N)cc2Cl)nc2ccccc21	108	-1.8	94	69	58	34*

Bioassay records deposited in PubChem BioAssay by several laboratories.
